The data set deals with MS2 coat protein. Kind of data set: apparent Kd, MS2 coat protein; higher = weaker binding; RNA-MaP array; FMN 200 µM where present. The method in brief:
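Green signal from SNAP-549-labelled MS2 coat protein was normalised to red-channel RNA signal and to the median Fmax of control clusters. The protein was titrated from 0.7 or 1.5 nM, doubling to 3 µM, without and then with constant ligand, over designs transcribed by stalled E. coli RNA polymerase on Illumina sequencing-chip clusters, in 100 mM Tris-HCl pH 7.5, 80 mM KCl, 4 mM MgCl2, BSA, DTT, yeast tRNA and Tween-20. The apparent Kd is the median of filtered per-cluster binding-curve fits.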

Where [1] appears, read: designed as: ON switch for flavin mononucleotide, no ligand.
Setting [2] is: ligand present: flavin mononucleotide, designed as: ON switch for flavin mononucleotide.
Where [3] appears, read: designed as: OFF switch for flavin mononucleotide, no ligand.
Setting [4] is: ligand present: flavin mononucleotide, designed as: OFF switch for flavin mononucleotide.

With “CGUUUAUAUCGAGGAUAUAAGUCUAGGACAUGAGGAUCACCCAUGUAUGUCUUAGAAGGCGAUAUAAACAGCCUGUUACAGGCA”, the “apparent Kd” value by setting is: under setting [1], 35.3 nM; under setting [2], 6.96 nM.
For “AAUUAACAUGAGGAUCACCCAUGUCGUAUUAUGGGAGGAUAUACGUGGACCGUAGUCCGCGUAGAAGGCCUAAUUA”, the “apparent Kd” value runs as follows: under setting [1], 36.6 nM; under setting [2], 18 nM.
Taken in the same sequence, the figures for “GCGCAAACAUGAGGAUAUGUAUUAAAUAAUAAUACAGAAGGCAUGUCAAAUGACAUGAGGAUCACCCAUGUUGGCAAAAUGCGC” were 80.6 nM and 15.9 nM.
As to “CAGGAUAGAGGAUAUACAUAGAUACAGAUUCAUGUAAUCCUACAUGAGGAUCACCCAUGUAGAAGGCUAUCCUG”, the “apparent Kd” value is, setting by setting: under setting [3], 14.9 nM; under setting [4], 64.9 nM.
For “GGAGCUCAUCAAUACAUGAGGAUCACCCAUGUCGAAUGAUAUGAGGAUAUGCAUCGGAAAACGAUGUAGAAGGCAUAGAGCUCC”, the “apparent Kd” value reads like this: under setting [1], 15.3 nM; under setting [2], 6.63 nM.
As for “UAAAUACAUGAGGAUCACCCAUGUGAGGAUAUCCGAUGAUUCGGAGAAAUGACCCGUUGGAGAAGGCAUAGGGC”, the “apparent Kd” value came to 30.8 nM under setting [3] and 22.7 nM under setting [4].
Turning to “AAAAAACAUGAGGAUCACCCAUGUCGAAAGACAUGAGGAUAUGUGUGGAAACCAUACUAUACAGAAGGCAUAAAAA”, the “apparent Kd” value turned out to be 37.8 nM under setting [1] and 371 nM under setting [2].
In the case of “CAGUGCUGUCGAGAGGAUAUGCGGUGAUGGACAUGAGGAUCACCCAUGUUAGCGACAGCAUCACGGCAGAAGGCUCUACCCACUG”, the “apparent Kd” value worked out at 29.4 nM under setting [1] and 17 nM under setting [2].
For the sequence “CUUAUGUGAGGAUAUGUACAGAAAAAACUGGGUGUAACUGUACAGAAGGCACAUGAGGAUCACCCAUGUGCAUU”, the “apparent Kd” value is, setting by setting: under setting [3], 59.9 nM; under setting [4], 57.1 nM.
Taken in the same sequence, the figures for “CUUUUGUGAGGAUAUUAGUAGUAAAAAAAUAAAAUUACUACUGAGAAGGCACAUGAGGAUCACCCAUGUUCUUC” were 19 nM and 98.1 nM.
As to “AUACAUGAGGAUCACCCAUGUUACUGGGUCUAUAUAGAACGUAGAAGGAUGUAUUUAAGAAUAACAUAGGAUAUACUUUAUAGU”, the “apparent Kd” value under setting [3] was found to be 60.4 nM and the “apparent Kd” value under setting [4] was determined as 38.2 nM.
Taken in the same sequence, the figures for “GCACGGUAUGUAGGAUAUGCAUAGCAUUGCUAUGCAGAAGGACAUGAGGAUCACCCAUGUAUGUAUUCCAUACAAUUCCCGUGC” were 5.41 nM and 5.82 nM.
Taken in the same sequence, the figures for “GCCUGCUGGCGAGGAUAUUCUGUGAGGUUCCGGCUCGUGUCUGUUACAUGAGGAUCACCCAUGUGGGAGAAGGUGUCUGUGGCC” were 6.15 nM and 6.13 nM.
Taken in the same sequence, the figures for “UGCAUGUAAGGAUAUGCAACCGGCGCUCAUUCGCCGGUCAAGCAGAAGGUACAUGAGGAUCACCCAUGUGUCCG” were 31.3 nM and 139 nM.
On to “ACAUGAGGAUCACCCAUGUGUGCAUAGGAUAUUGAGGAUUAGGGAUGUUUUUUUGGAUUUGCCCACAAGAAGGAUGAAAGUGUU”, for which the “apparent Kd” value was determined as 10.6 nM under setting [1] and 10.5 nM under setting [2].
As to “CACCGCGACAAUGCGGUGUCACAUGAGGAUCACCCAUGUUCACAGGAUAUGCGAUAGCCAACGAAGCAGAAGGGUGAUUACUUA”, the “apparent Kd” value came to 32.3 nM under setting [1] and 172 nM under setting [2].
As for “UAUUUGUGAGGAUAUGAGUCGUAGAACAAUAGUACUACGUCUCAGAAGGUACAUGAGGAUCACCCAUGUUCCUC”, the “apparent Kd” value runs as follows: under setting [3], 19 nM; under setting [4], 28 nM.
Taken in the same sequence, the figures for “ACAAAUCAUGUAGGAUAUCGAUUGCGUCGCGAUCGAGAAGGACAAGAGGGUCACCCUUGUACAUGAGGAUCACCCAUGUCAUGA” were 193 nM and 120 nM.
With “GGAUUACAUGAGGAUCACCCAUGUGAGGAUAUCGAUGUCCUCAAUGAAGUGCGGGACUCGAGAAGGCACUUGGA”, the “apparent Kd” value by setting is: under setting [3], 78.5 nM; under setting [4], 108 nM.
With “CAAAACGAGGCAGGAUAUCAAUACAUGAGGAUCACCCAUGUGUGACGUAGGCCGGUCUUCGUGACUGAGAAGGGUCUCUAGUUA”, the “apparent Kd” value reads like this: under setting [3], 11 nM; under setting [4], 40.5 nM.
In the case of “UUUGUAAUGUCAGGAUAUAUUAUAAGUCAGACUGUAGAAGGGAUAAUUAUACUCAUGUACAUGAGGAUCACCCAUGUUAAAUAU”, the “apparent Kd” value runs as follows: under setting [1], 97.1 nM; under setting [2], 53.2 nM.
Taken in the same sequence, the figures for “UGGUACUAGGGAGGAUAUGGGAAGAUACAUGAGGAUCACCCAUGUUUAAGAAUGCCGAGAGGCUACUAGAAGGCCCUAGUACCU” were 268 nM and 9.69 nM.
As to “AAACAUGUCCGAGGAUAUCUGGAAACUUUUUCAAGAGAAGGCGGACAUGAGGAUCACCCAUGUCUCUCCUCAUCAAAUCCAAGU”, the “apparent Kd” value worked out at 7.94 nM under setting [3] and 50.3 nM under setting [4].
For the sequence “CAGCCCUGAGGAUAUCCCUACUCGCACAUGAGGAUCACCCAUGUCCUCCUCCGGGCUUCGGGAGAAGGCAGGUCUC”, the “apparent Kd” value runs as follows: under setting [3], 22.4 nM; under setting [4], 93.5 nM.
Taken in the same sequence, the figures for “AUCAGCUCGUCAGGAUAUACGUCACUGAGUCAGCAGUGUGGUAAGAUCACAUGAGGAUCACCCAUGUAGAAGGGACGAGCUGAU” were 16.3 nM and 241 nM.
For the sequence “GUACCUUAUGAGAAGGCGAUCAUGAAACAUGAUCGAGGAUAUCAUGUAAACAUGAGGAUCACCCAUGUAUGGGUAUUAUGGUAG”, the “apparent Kd” value worked out at 40.8 nM under setting [1] and 11.3 nM under setting [2].
As to “CCAGCAACAUGAGGAUCACCCAUGUAGGAUAUCGCUAUUGUAAUCAUGAAACAUGAUUACAAUAGCGAGAAGGACAUAUGCUAA”, the “apparent Kd” value reads like this: under setting [3], 9.29 nM; under setting [4], 10.2 nM.
For “GCUACAUAUAUUAAGUAUGAUUAACUAGAAGGUAGAUACAUGAGGAUCACCCAUGUUAAGAGUUCUAAGGAUAUAGUUUGUAGC”, the “apparent Kd” value is, setting by setting: under setting [1], 113 nM; under setting [2], 56.6 nM.
On to “AAGAAGUCAGGAUAUCCAGCUCGUCACUUGCGUGAUGAGUUGGAGAAGGGACAUGAGGAUCACCCAUGUAAAGG”, for which the “apparent Kd” value turned out to be 202 nM under setting [3] and 230 nM under setting [4].
“UGGUUUAGUGUUAGGAUAUAAUCCGAAGUCAGCGAUUAGAAGGAACAUGAGGAUCACCCAUGUUUUAGAUAACC”: the “apparent Kd” value is, setting by setting: under setting [3], 16 nM; under setting [4], 16.9 nM.
Turning to “UUUGCAUGACGAGGAUAUCAUUUAUUUCUUGAUUGAGAAGGCGUUCUUUUUAAUACCUAACAUGAGGAUCACCCAUGUGACAGU”, the “apparent Kd” value under setting [1] worked out at 17.9 nM and the “apparent Kd” value under setting [2] is 13.2 nM.
Regarding “UCAUGUUAGCAGGAUAUGCUAUUUAUUUUUUAUGCAGAAGGGCUUACAUGAGGAUCACCCAUGUGUUAGGUUUU”, the “apparent Kd” value reads like this: under setting [3], 41.8 nM; under setting [4], 21.1 nM.
For “CCAUGACAAAGUCAUGGAAUACGAACAUGAGGAUCACCCAUGUAGGAUAUGCUACUCAAAGAGUAGCAGAAGGACAUGUGUCUU”, in that order: 29.9 nM and 156 nM.
In the case of “ACCGAAUGAACAUGAGGAUCACCCAUGUACACGAAAGUGAAUGAGGAUAUCGAUAGCAAAGCUAUCGAGAAGGCAUGGGUCGGU”, the “apparent Kd” value runs as follows: under setting [1], 565 nM; under setting [2], 144 nM.
Take “UACAGCCGCAUCCCAUCGCUGGAAGAGGAUAUACAUCAUCGCGCACUCACAUGAGGAUCACCCAUGUAGAAGGCUUCCUGGCGG”: the “apparent Kd” value is 7.94 nM under setting [3] and 25.4 nM under setting [4].
In the case of “GCGUAUUAGGUGUAGCUAGACAUUCAAGAAGGGUGAAGAACAUGAGGAUCACCCAUGUAGUUGUUACAGGAUAUUGAUUUACGC”, the “apparent Kd” value by setting is: under setting [1], 785 nM; under setting [2], 260 nM.
With “UUGUGCUGAGAGAAGGUUCAAACUACAUAUUGCGCACAUGAGGAUCACCCAUGUUGGUGAAUAAGAAAGGAUAUUUUACUGUAU”, the “apparent Kd” value under setting [3] was found to be 244 nM and the “apparent Kd” value under setting [4] is 184 nM.
Turning to “GGAGCCGGCACCGAGGAUAUUCAUAUUAAAACAUGAGGAUCACCCAUGUAGCUCGAAAGAGCUUGGGAGAAGGCGGAUCGGCUCG”, the “apparent Kd” value under setting [1] is 840 nM and the “apparent Kd” value under setting [2] came to 43.1 nM.
Taken in the same sequence, the figures for “UCAUUUACCACAGGAUAUAUUCAUAUACAGUUGUUUGGCUCUUACAUAUUAAUAGAAGGGUGCAACAUGAGGAUCACCCAUGUA” were 274 nM and 191 nM.
Regarding “AAGGACUGAAUAAAUAACUCAAAUACAUGAGGAUCACCCAUGUAGGAUAUCGUCAGGAAUACUGACGAGAAGGACAUACAGUCC”, the “apparent Kd” value by setting is: under setting [3], 14 nM; under setting [4], 20.2 nM.
Turning to “ACAUGAGGAUCACCCAUGUGUACAUAGGAUAUUGAGGAUUAGGGAUGUUGUUUUGGAUUUGCCCACAAGAAGGAUGAAAGUGUU”, the “apparent Kd” value under setting [1] is 9.68 nM and the “apparent Kd” value under setting [2] amounted to 8.68 nM.
For “GCGUAAUAGGUGUAGCUAGUCAUUCAAGAAGGGUGGAGAACAUGAGGAUCACCCAUGUGGUUUAUACAGGAUAUUGAUAUACGC”, in that order: 258 nM and 51.2 nM.
On to “CGUGUUGACGAAGGAUAUGGAUACAUGAGGAUCACCCAUGUAUAUUUUGUGAUCAUAUUUAUGAUCCAGAAGGUCGUUGACACG”, for which the “apparent Kd” value under setting [3] was found to be 56.9 nM and the “apparent Kd” value under setting [4] amounted to 131 nM.
Taken in the same sequence, the figures for “AAAUAGCGAGGAUAUACAUGAGGAUCACCCAUGUGGACUGAUGUCGCAUGUUUCAGUGGUAGAAGGUGCUCAAA” were 136 nM and 299 nM.
For “UUUUUGUCAGGAUAUACGUAGUAGAACAAUAGUACUACUACGUAGAAGGGACAUGAGGAUCACCCAUGUUCCUC”, in that order: 14.8 nM and 30.9 nM.
As for “AAAAAGUGAGGAUAUGCUGCUCGUCACUUGCGUGAUGAGUAGCAGAAGGCACAUGAGGAUCACCCAUGUGGGAA”, the “apparent Kd” value runs as follows: under setting [3], 82.6 nM; under setting [4], 170 nM.
For the sequence “GCAAUCGCAUGAGGAUAUGCUCGAGUUUAGAGAGCAGAAGGCAUGUCAUAAGACAUGAGGAUCACCCAUGUAGUUAAAAUGGCA”, the “apparent Kd” value came to 39.9 nM under setting [1] and 9.42 nM under setting [2].
For “GCCGGGUAGGCAGGAUAUCCUCGCGCAAACACAUGAGGAUCACCCAUGUACACAAAACGUGAUAUGGAGAAGGGCCGACCCACG”, in that order: 24.2 nM and 5.66 nM.

(Values after the EternaBench riboswitch data.)
